Test results reported in ChEMBL document CHEMBL1156262, “Substituted benzothiophene or benzofuran derivatives as a novel class of bone morphogenetic protein-2 up-regulators: synthesis, structure-activity relationships, and preventive bone loss efficacies in senescence accelerated mice (SAMP6) and ovariectomized rats” (J Med Chem, 2010).
Activity calls are given as the source filed them. The calls are words filed in the database; no cut-off is given here.

Assays:
[1] = Induction of BMP2 expression in mouse calcarial MC3T3-E1 cells stably transfected with mouse BMP2 promotor-luciferase assessed as upregulation rate at 4 uM; assay type: functional, cell-based
In short: (§1)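 Reporter assay in murine calvarial MC3T3-E1 cells stably carrying the mouse BMP-2 promoter fused to firefly luciferase (pGL4BMP-2). Cells grown in DMEM with 10% heat-inactivated FBS at 37 °C and 5% CO2. Test compounds at 4.0 μM; lovastatin at 0.4 μM as positive control; 0.1% DMSO as negative control. Up-regulation rate = (RLU of test − RLU of negative control)/RLU of negative control × 100.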

[2] = system: Mus musculus; assay: Induction of bone formation in SAMP6 mouse right femora assessed as trabecular formation surface percentage at 10 mg/kg/day, po measured after 3 months by bone histomorphometry; assay type: functional, Trabecula
In short: (§2)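 SAMP6 mice, 5 months old, n = 5 per group (3 male, 2 female), randomized by initial BMD. Given compound in 0.5% methylcellulose by gavage daily for 3 months. Proximal third of the right femur fixed in 4% paraformaldehyde, cut as undecalcified sections, and scored by image analysis for histomorphometry.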

[3] = system: Mus musculus; assay: Induction of bone formation in SAMP6 mouse right femora assessed as trabecular resorption surface percentage at 10 mg/kg/day, po measured after 3 months by bone histomorphometry; assay type: functional, Trabecula; in short: as §2
[4] = system: Mus musculus; assay: Induction of bone mineral density in SAMP6 mouse assessed as spine BMD at 10 mg/kg/day, po measured after 3 months; assay type: functional
In short: (§3)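 SAMP6 mice, 5 months old, n = 5 per group, given compound in 0.5% methylcellulose by gavage daily. Dual-energy X-ray absorptiometry under pentobarbital anaesthesia (50 mg/kg ip), animals prone, at 0, 4, 8 and 12 weeks of treatment. Regions of interest were whole body, spine and left hind leg.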

[5] = system: Mus musculus; assay: Induction of bone formation in SAMP6 mouse right femora assessed as trabecular bone volume percentage at 10 mg/kg/day, po measured after 3 months by bone histomorphometry; assay type: functional, Trabecula; in short: as §2
[6] = system: Mus musculus; assay: Induction of bone mineral density in SAMP6 mouse assessed as whole body BMD at 30 mg/kg/day, po measured after 2 months; assay type: functional, organism-based; in short: as §3
[7] = system: Mus musculus; assay: Induction of bone mineral density in SAMP6 mouse assessed as spine BMD at 10 mg/kg/day, po measured last 2 months; assay type: functional, organism-based; in short: as §3
[8] = system: Mus musculus; assay: Induction of bone mineral density in SAMP6 mouse assessed as whole body BMD at 10 mg/kg/day, po measured after 3 months; assay type: functional; in short: as §3
[9] = Induction of BMP2 expression in mouse […] MC3T3-E1 cells stably transfected with mouse BMP2 promotor-luciferase assessed as upregulation rate at 0.4 uM; assay type: functional, cell-based; in short: as §1
[10] = system: Mus musculus; assay: Induction of bone mineral density in SAMP6 mouse assessed as left hind leg BMD at 10 mg/kg/day, po measured after 3 months; assay type: functional; in short: as §3
[11] = system: Mus musculus; assay: Induction of bone formation in SAMP6 mouse right femora assessed as average osteoid width at 10 mg/kg/day, po measured after 3 months by bone histomorphometry; assay type: functional; in short: as §2
[12] = system: Mus musculus; assay: Toxicity in SAMP6 mouse assessed as pathological changes in liver at 30 mg/kg/day, po after 3 months by histomorphology; assay type: organism-based; set-up: route oral; details: in vivo
In short: (§4)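 SAMP6 mice, n = 5 per group, dosed orally at 30 mg/kg/day in 0.5% methylcellulose for 3 months. Heart, liver, spleen, lung and kidney harvested, weighed and examined histologically. Organ/body weight indexes, body weight, and 24 h water and food intake (g/g body weight) compared with vehicle controls.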

[13] = system: Mus musculus; assay: Induction of bone mineral density in SAMP6 mouse assessed as left hind leg BMD at 30 mg/kg/day, po measured after 3 months; assay type: functional; in short: as §3
[14] = system: Mus musculus; assay: Toxicity in SAMP6 mouse assessed as pathological changes in heart at 30 mg/kg/day, po after 3 months by histomorphology; assay type: organism-based; set-up: route oral; details: in vivo; in short: as §4
[15] = system: Mus musculus; assay: Induction of bone formation in SAMP6 mouse right femora assessed as trabecular resorption surface percentage at 30 mg/kg/day, po measured after 3 months by bone histomorphometry; assay type: functional, Trabecula; in short: as §2
[16] = system: Mus musculus; assay: Toxicity in SAMP6 mouse assessed as pathological changes in lung at 30 mg/kg/day, po after 3 months by histomorphology; assay type: organism-based; set-up: route oral; details: in vivo; in short: as §4
[17] = system: Mus musculus; assay: Toxicity in SAMP6 mouse assessed as pathological changes in kidney at 30 mg/kg/day, po after 3 months by histomorphology; assay type: organism-based; set-up: route oral; details: in vivo; in short: as §4
[18] = system: Mus musculus; assay: Induction of bone mineral density in SAMP6 mouse assessed as whole body BMD at 10 mg/kg/day, po measured after 1 month; assay type: functional, organism-based; details: 30 mg/kg, in the assay text read “30 mg/kg/day” for “10 mg/kg/day”; in short: as §3
[19] = system: Mus musculus; assay: Induction of bone formation in SAMP6 mouse right femora assessed as average osteoid width at 30 mg/kg/day, po measured after 3 months by bone histomorphometry; assay type: functional; in short: as §2
[20] = system: Mus musculus; assay: Induction of bone formation in SAMP6 mouse right femora assessed as trabecular bone volume percentage at 30 mg/kg/day, po measured after 3 months by bone histomorphometry; assay type: functional, Trabecula; in short: as §2
[21] = system: Mus musculus; assay: Toxicity in SAMP6 mouse assessed as change in 24 hrs food consumption at 30 mg/kg/day, po after 3 months; assay type: organism-based; set-up: route oral; details: in vivo; in short: as §4
[22] = system: Mus musculus; assay: Induction of bone mineral density in SAMP6 mouse assessed as whole body BMD at 30 mg/kg/day, po measured after 2 months
[23] = system: Mus musculus; assay: Induction of BMP2 expression in SAMP6 mouse bone marrow stroma at 30 mg/kg/day, po after 3 months by immunohistochemical analysis; assay type: functional, organism-based
In short: (§5)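 SAMP6 mice, 5 months old, male and female, n = 5 per group (3 male, 2 female). Dosed by gavage with compound suspended in 0.5% methylcellulose daily for 3 months; the vehicle group received methylcellulose only. Proximal third of the left femur fixed in 4% neutral paraformaldehyde for 24 h, decalcified in 10% EDTA at 4 °C for 4 weeks, then frozen-sectioned at 5 μm. Stained with rabbit polyclonal anti-BMP-2 and an alkaline phosphatase secondary. BMP-2-positive area was taken as a percentage of bone tissue area, averaged over five fields below the epiphyseal plate.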

[24] = system: Mus musculus; assay: Induction of bone mineral density in SAMP6 mouse assessed as whole body BMD at 30 mg/kg/day, po measured after 3 months; assay type: functional; in short: as §3
[25] = system: Mus musculus; assay: Induction of bone formation in SAMP6 mouse right femora assessed as trabecular formation surface percentage at 30 mg/kg/day, po measured after 3 months by bone histomorphometry; assay type: functional, Trabecula; in short: as §2
[26] = system: Mus musculus; assay: Toxicity in SAMP6 mouse assessed as pathological changes in spleen at 30 mg/kg/day, po after 3 months by histomorphology; assay type: organism-based; set-up: route oral; details: in vivo; in short: as §4
[27] = system: Mus musculus; assay: Induction of bone mineral density in SAMP6 mouse assessed as spine BMD at 30 mg/kg/day, po measured after 3 months; assay type: functional; in short: as §3
[28] = system: Mus musculus; assay: Toxicity in SAMP6 mouse assessed as increase in body weight at 30 mg/kg/day, po after 3 months; assay type: organism-based; set-up: route oral; details: in vivo; in short: as §4
[29] = system: Mus musculus; assay: Induction of BMP2 expression in SAMP6 mouse osteoblast at 10 mg/kg/day, po after 3 months by immunohistochemical analysis; assay type: functional, organism-based; in short: as §5
[30] = system: Mus musculus; assay: Induction of BMP2 expression in SAMP6 mouse cartilage cells at 30 mg/kg/day, po after 3 months by immunohistochemical analysis; assay type: functional, organism-based; in short: as §5
[31] = Toxicity in po dosed Kunming mouse assessed as mortality treated for 3 days measured after 17 days; assay type: organism-based; details: in vivo
In short: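 Male and female Kunming mice (18-21 g), six per group (three males, three females), were dosed orally at 500 or 700 (mg/kg)/day for 3 days. They were closely watched for deaths over the 3 dosing days and the following 14 days (17 days in total).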

[32] = system: Mus musculus; assay: Induction of BMP2 expression in SAMP6 mouse osteoblast at 30 mg/kg/day, po after 3 months by immunohistochemical analysis; assay type: functional, organism-based; in short: as §5
[33] = system: Mus musculus; assay: Toxicity in SAMP6 mouse assessed as change in 24 hrs water consumption at 30 mg/kg/day, po after 3 months; assay type: organism-based; set-up: route oral; details: in vivo; in short: as §4
[34] = system: Mus musculus; assay: Induction of bone mineral density in SAMP6 mouse assessed as spine BMD at 30 mg/kg/day, po measured last 2 months; assay type: functional, organism-based; in short: as §3
[35] = system: Mus musculus; assay: Induction of bone mineral density in SAMP6 mouse assessed as whole body BMD at 10 mg/kg/day, po measured after 2 months; assay type: functional, organism-based; details: 30 mg/kg, in the assay text read “30 mg/kg/day” for “10 mg/kg/day”; in short: as §3

## O=C(/C=C/c1ccccc1)c1cc2ccccc2o1
[1]
  Activity: 24.4%

## COc1cc2cc(C(=O)C[S+](C)[O-])sc2cc1OC (stereo not given)
[1]
  Activity: 13.5%

## CCOC(=O)c1cc2cc(Cl)cc(Cl)c2o1
[1]
  Activity: -1.6%

## C[S+]([O-])CC(=O)c1cc2cc3c(cc2s1)OCO3 (stereo not given)
[1]
  Activity: 0.6%

## CCOC(=O)c1ccc2sc(C(=O)/C=C/c3ccc(OC)c(OC)c3OC)cc2c1
[1]
  Activity: -21.5%

## CCOC(=O)c1ccc2sc(C(=O)/C=C/c3ccc(OC)cc3)cc2c1
[1]
  Activity: 1.7%

## CCOC(=O)c1ccc2sc(C(=O)/C=C/c3ccc(OC)c(OC)c3)cc2c1
[1]
  Activity: -9.6%

## CCOC(=O)c1cc2ccccc2s1
[1]
  Activity: 8.2%

## CC[C@H](C)C(=O)O[C@H]1C[C@@H](C)C=C2C=C[C@H](C)[C@H](CC[C@@H]3C[C@@H](O)CC(=O)O3)[C@H]21 [LOVASTATIN]
[2]
  Activity: 6.22%
[3]
  Activity: 6.64%
[4]
  Activity: 0.095 g/cm2
[5]
  Activity: 7.44%
[6]
  Activity: Active
[7]
  Activity: Active
[8]
  Activity: 0.07 g/cm2
[9]
  Activity: 20.9%
[10]
  Activity: 0.046 g/cm2
[11]
  Activity: 6.59 µm

## COc1ccc(/C=C/C(=O)c2cc3ccccc3s2)cc1
[12]
  Activity: Non-toxic
[13]
  Activity: 0.05 g/cm2
[14]
  Activity: Non-toxic
[15]
  Activity: 6.29%
[16]
  Activity: Non-toxic
[17]
  Activity: Non-toxic
[18]
  Activity: Active
[19]
  Activity: 5.5 µm
[20]
  Activity: 8.94%
[21]
  Activity: Non-toxic
[22]
  Activity: Active
[1]
  Activity: 27.3%
[23]
  Activity: Active
[24]
  Activity: 0.07 g/cm2
[25]
  Activity: 6.54%
[26]
  Activity: Non-toxic
[27]
  Activity: 0.089 g/cm2
[28]
  Activity: Non-toxic
[29]
  Activity: Active
[30]
  Activity: inactive
[31]
  LD50 at 408 h: > 500 mg/kg
[32]
  Activity: Active
[33]
  Activity: Non-toxic

## CCOC(=O)c1cc2cc(OC)c(OC)cc2s1
[1]
  Activity: 49.9%

## COc1cc2cc(C(C)=O)sc2cc1OC
[1]
  Activity: 37.1%

## CCOC(=O)c1cc2cc3c(cc2s1)OCO3
[12]
  Activity: Non-toxic
[13]
  Activity: 0.053 g/cm2
[14]
  Activity: Non-toxic
[15]
  Activity: 6.45%
[16]
  Activity: Non-toxic
[17]
  Activity: Non-toxic
[18]
  Activity: Active
[34]
  Activity: Active
[19]
  Activity: 5.76 µm
[20]
  Activity: 7.1%
[21]
  Activity: Non-toxic
[1]
  Activity: 64.2%
[23]
  Activity: Active
[24]
  Activity: 0.072 g/cm2
[25]
  Activity: 5.55%
[6]
  Activity: Active
[26]
  Activity: Non-toxic
[27]
  Activity: 0.091 g/cm2
[28]
  Activity: Non-toxic
[29]
  Activity: Active
[30]
  Activity: inactive
[31]
  LD50 at 408 h: > 500 mg/kg
[32]
  Activity: Active
[35]
  Activity: Active
[33]
  Activity: Non-toxic

## CS(=O)(=O)CC(=O)c1cc2ccccc2s1
[1]
  Activity: 5.1%

## CCOC(=O)c1cc2cccc(OC)c2o1
[1]
  Activity: 12.4%
